Data: ChEMBL document CHEMBL1681775, “Design of a novel pyrrolidine scaffold utilized in the discovery of potent and selective human β3 adrenergic receptor agonists” (Bioorg Med Chem Lett, 2011)
Values after ≈ are worked out from the molar mass of the structure shown. Blank lines part the entries; values can stand above or below the molecule they belong to.

Tests used:
[1] = target: T1, Beta-3 adrenergic receptor (Homo sapiens, UniProt P13945); assay: Agonist activity at human beta3 adrenergic receptor; format: functional
Target sequence in this assay (P13945 whole entry): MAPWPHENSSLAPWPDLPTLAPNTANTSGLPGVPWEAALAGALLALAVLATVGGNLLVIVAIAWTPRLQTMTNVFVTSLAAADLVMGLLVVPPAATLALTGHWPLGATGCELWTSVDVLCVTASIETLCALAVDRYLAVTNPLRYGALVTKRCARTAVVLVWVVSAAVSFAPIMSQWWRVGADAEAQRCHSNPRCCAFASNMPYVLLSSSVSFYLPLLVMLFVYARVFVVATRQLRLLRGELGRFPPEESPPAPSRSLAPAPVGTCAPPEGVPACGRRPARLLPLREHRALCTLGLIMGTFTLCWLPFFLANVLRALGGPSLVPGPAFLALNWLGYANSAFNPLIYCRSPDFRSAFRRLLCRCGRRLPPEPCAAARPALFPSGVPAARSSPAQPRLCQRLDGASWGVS

[2] = target: T1, Beta-3 adrenergic receptor; assay: Agonist activity at human beta3 adrenergic receptor relative to control; format: functional
Target sequence in this assay (P13945 whole entry, looked up): as the sequence (P13945 whole entry) above

[3] = target: T2, Beta-1 adrenergic receptor (Homo sapiens, UniProt P08588); assay: Agonist activity at human beta1 adrenergic receptor; format: functional
T2 sequence (P08588 whole entry): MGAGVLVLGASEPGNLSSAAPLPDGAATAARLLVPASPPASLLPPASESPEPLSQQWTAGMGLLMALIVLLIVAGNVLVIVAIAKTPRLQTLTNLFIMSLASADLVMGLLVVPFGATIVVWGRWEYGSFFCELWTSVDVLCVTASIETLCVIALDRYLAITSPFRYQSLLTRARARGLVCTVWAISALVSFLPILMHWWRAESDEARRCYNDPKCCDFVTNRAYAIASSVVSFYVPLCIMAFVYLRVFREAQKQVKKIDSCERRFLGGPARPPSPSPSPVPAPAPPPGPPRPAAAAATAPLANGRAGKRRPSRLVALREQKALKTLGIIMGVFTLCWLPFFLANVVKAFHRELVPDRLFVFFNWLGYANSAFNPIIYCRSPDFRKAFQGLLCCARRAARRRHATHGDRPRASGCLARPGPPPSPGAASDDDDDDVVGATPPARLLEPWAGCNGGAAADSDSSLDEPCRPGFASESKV

[4] = target: T3, Beta-2 adrenergic receptor (Homo sapiens, UniProt P07550); assay: Agonist activity at human beta2 adrenergic receptor; format: functional
T3 sequence (P07550 whole entry): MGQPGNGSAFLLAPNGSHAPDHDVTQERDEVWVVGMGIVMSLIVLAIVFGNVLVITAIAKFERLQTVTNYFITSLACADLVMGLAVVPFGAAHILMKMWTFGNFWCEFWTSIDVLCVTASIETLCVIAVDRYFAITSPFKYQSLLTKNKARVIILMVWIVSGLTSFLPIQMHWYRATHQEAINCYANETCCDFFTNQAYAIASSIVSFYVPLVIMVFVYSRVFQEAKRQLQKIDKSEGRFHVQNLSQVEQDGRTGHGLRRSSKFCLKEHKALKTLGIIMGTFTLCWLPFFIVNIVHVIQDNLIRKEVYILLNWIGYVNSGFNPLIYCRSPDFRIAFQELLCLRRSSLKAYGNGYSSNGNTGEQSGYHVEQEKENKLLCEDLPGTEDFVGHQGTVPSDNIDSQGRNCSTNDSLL

Cytochrome P450 2D6 = Cytochrome P450 2D6 (Homo sapiens, UniProt P10635); assay: Inhibition of CYP2D6; format: ADME
Cytochrome P450 2D6, sequence (P10635 whole entry): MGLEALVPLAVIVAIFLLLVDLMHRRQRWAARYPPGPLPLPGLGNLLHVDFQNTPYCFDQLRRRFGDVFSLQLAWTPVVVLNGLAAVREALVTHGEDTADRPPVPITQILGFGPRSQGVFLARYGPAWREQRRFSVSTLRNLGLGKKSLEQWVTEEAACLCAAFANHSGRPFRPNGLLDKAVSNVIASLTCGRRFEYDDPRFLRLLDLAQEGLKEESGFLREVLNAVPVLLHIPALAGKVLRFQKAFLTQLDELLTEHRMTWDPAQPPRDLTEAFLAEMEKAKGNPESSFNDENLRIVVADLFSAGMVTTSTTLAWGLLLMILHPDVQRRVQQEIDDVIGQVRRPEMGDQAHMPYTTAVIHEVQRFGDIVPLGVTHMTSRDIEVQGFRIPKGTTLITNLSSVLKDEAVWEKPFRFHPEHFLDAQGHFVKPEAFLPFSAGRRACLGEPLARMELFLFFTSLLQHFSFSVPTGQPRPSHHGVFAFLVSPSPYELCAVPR

Cytochrome P450 3A4 = Cytochrome P450 3A4 (Homo sapiens, UniProt P08684); assay: Inhibition of CYP3A4; format: ADME
Cytochrome P450 3A4, sequence (P08684 whole entry): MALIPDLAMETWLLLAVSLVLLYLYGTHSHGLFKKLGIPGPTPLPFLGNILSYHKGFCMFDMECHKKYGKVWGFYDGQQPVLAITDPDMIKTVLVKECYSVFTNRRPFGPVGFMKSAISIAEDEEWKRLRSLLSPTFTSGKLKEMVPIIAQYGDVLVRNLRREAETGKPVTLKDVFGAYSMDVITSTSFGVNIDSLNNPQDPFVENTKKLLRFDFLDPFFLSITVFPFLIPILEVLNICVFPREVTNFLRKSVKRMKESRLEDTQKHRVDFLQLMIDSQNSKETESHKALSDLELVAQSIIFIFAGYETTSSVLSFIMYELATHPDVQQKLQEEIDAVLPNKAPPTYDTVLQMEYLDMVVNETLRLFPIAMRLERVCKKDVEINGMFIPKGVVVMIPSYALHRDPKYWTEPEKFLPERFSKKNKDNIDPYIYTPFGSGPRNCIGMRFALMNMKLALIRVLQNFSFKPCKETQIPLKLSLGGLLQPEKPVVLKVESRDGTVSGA

Nav1.5 = Nav1.5 (Homo sapiens, UniProt Q14524); assay: Inhibition of human Nav1.5 at 30 uM
Nav1.5, sequence (Q14524 whole entry): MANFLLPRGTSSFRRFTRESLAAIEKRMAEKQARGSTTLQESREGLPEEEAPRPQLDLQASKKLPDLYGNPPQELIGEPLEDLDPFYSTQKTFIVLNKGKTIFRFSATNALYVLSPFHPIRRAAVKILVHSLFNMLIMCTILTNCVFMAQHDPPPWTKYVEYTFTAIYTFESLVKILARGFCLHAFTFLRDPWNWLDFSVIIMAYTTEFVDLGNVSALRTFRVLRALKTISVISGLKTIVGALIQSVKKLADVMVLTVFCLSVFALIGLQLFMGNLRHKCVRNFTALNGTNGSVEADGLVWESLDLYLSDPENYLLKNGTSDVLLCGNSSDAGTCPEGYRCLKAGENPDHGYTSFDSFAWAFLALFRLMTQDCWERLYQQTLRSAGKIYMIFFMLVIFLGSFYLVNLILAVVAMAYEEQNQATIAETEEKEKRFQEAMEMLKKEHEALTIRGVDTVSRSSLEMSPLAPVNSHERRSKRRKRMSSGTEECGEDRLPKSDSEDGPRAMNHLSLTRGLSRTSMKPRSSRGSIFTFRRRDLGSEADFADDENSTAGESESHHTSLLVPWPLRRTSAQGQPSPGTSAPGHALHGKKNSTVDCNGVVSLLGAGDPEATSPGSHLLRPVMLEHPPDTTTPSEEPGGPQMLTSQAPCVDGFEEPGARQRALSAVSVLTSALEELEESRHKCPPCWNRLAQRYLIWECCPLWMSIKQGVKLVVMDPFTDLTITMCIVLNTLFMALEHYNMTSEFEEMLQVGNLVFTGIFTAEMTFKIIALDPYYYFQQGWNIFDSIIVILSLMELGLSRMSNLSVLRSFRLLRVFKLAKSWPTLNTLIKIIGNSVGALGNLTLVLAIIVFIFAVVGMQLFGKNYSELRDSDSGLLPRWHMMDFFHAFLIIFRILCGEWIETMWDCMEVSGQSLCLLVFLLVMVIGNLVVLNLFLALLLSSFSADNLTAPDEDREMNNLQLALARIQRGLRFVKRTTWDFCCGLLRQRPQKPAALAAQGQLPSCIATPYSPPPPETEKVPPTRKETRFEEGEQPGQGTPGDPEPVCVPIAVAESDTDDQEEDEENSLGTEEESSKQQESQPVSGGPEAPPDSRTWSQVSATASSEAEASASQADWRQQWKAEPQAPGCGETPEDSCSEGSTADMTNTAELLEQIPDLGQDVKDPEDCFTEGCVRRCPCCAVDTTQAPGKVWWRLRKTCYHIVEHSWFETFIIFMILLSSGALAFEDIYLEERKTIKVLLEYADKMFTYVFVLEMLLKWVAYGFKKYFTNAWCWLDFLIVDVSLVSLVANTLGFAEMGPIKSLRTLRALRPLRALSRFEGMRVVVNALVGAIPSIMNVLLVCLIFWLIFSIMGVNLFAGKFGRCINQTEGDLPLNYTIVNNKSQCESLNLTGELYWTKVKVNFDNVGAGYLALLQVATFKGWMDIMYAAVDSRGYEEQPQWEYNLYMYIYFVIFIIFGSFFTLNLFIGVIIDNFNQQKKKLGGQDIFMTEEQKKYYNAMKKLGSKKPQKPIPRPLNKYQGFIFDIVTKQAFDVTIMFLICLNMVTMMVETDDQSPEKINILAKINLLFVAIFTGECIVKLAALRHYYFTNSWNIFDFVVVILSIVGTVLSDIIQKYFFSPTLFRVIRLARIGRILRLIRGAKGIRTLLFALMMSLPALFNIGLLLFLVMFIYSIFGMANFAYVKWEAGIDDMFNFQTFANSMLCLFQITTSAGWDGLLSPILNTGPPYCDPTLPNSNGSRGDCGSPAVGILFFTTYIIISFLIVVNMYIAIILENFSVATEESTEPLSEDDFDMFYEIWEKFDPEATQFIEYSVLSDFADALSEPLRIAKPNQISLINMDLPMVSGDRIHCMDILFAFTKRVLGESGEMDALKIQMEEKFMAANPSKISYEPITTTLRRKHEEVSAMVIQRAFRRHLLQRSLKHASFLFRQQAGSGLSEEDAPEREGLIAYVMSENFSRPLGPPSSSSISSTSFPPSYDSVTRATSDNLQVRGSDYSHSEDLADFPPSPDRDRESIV

[5] = Oral bioavailability in rhesus monkey; format: ADME, organism-based, Macaca mulatta; details: in vivo
[6] = Volume of distribution in rat; format: ADME, organism-based; details: in vivo
[7] = Oral bioavailability rat; format: ADME, organism-based; details: in vivo
[8] = Metabolic stability in rhesus monkey liver microsomes assessed as compound remaining after 45 mins; format: ADME, Macaca mulatta, Microsome; details: read-out: Stability
[9] = Half life in iv dosed rhesus monkey; format: ADME, organism-based, Macaca mulatta; details: in vivo
[10] = Metabolic stability in rat liver microsomes assessed as compound remaining after 45 mins; format: ADME, Microsome; details: read-out: Stability
[11] = (§1) Half life in iv dosed dog; format: ADME, organism-based, Canis lupus familiaris; details: in vivo
[12] = Solubility of the compound at pH < 5.2; format: physicochemical
[13] = Metabolic stability in dog liver microsomes assessed as compound remaining after 45 mins; format: ADME, Canis lupus familiaris, Microsome; details: read-out: Stability
[14] = Half life in iv dosed rat; format: ADME, organism-based; details: in vivo
[15] = Mutagenic activity in Salmonella Typhimurium by AMES test in presence of S9 fraction; format: toxicity; details: salmonella enterica subsp. enterica serovar typhimurium, in the assay text read “5-fluorouracil forward mutation assay” for “AMES test”
[16] = Oral bioavailability in dog; format: ADME, organism-based, Canis lupus familiaris; details: in vivo
[17] = Plasma clearance in iv dosed dog; format: ADME, organism-based, Canis lupus familiaris
[18] = target: T3, Beta-2 adrenergic receptor; assay: Binding affinity to human beta2 adrenergic receptor
[19] = Metabolic stability in human liver microsomes assessed as compound remaining after 45 mins; format: ADME, Microsome; details: read-out: Stability
[20] = Volume of distribution in dog; format: ADME, organism-based, Canis lupus familiaris; details: in vivo
Cytochrome P450 2C9 = Cytochrome P450 2C9 (Homo sapiens, UniProt P11712); assay: Inhibition of CYP2C9; format: ADME
Cytochrome P450 2C9, sequence (P11712 whole entry): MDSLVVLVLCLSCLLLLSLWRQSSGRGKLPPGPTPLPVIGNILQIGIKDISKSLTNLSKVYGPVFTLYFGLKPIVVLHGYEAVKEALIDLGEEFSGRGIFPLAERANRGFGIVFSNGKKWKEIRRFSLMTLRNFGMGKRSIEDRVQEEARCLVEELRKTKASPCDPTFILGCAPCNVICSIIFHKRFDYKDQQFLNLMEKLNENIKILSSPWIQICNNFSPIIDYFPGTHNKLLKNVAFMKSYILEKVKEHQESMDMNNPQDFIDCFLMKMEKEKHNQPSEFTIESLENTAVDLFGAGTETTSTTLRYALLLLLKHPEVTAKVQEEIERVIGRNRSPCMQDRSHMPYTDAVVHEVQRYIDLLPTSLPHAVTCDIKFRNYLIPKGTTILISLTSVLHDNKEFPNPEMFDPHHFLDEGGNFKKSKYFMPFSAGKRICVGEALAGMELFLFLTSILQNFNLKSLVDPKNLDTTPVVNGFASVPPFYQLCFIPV

[21] = Volume of distribution in rhesus monkey; format: ADME, organism-based, Macaca mulatta; details: in vivo
[22] = target: Voltage-gated inwardly rectifying potassium channel KCNH2 (Homo sapiens, UniProt Q12809); assay: Inhibition of human ERG
[23] = Plasma clearance in iv dosed rhesus monkey; format: ADME, organism-based, Macaca mulatta
Cytochrome P450 2C8 = target: T4, Cytochrome P450 2C8 (Homo sapiens, UniProt P10632); assay: Inhibition of CYP2C8; format: ADME
T4 sequence (P10632 whole entry): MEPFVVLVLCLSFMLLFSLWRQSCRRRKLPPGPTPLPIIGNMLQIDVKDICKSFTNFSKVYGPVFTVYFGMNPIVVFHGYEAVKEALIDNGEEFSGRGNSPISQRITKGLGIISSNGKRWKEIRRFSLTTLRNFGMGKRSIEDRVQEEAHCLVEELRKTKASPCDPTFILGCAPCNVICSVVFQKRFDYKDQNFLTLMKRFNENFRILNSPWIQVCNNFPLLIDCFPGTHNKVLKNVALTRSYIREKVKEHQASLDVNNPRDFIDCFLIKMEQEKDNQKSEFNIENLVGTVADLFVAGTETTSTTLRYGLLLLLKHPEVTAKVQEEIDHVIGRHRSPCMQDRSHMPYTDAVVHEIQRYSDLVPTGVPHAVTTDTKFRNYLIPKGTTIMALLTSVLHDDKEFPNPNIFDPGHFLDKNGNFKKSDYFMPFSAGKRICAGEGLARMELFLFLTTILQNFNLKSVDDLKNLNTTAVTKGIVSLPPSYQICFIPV

[24] = target: T2, Beta-1 adrenergic receptor; assay: Binding affinity to human beta1 adrenergic receptor
[25] = Solubility of the compound at pH 7.4; format: physicochemical; details: buffer
[26] = Mutagenic activity in Salmonella Typhimurium assessed as 2 fold increase of revertants at 30 to 600 ug/plate by AMES test relative to control in absence of S9 fraction; format: toxicity; details: salmonella enterica subsp. enterica serovar typhimurium, in the assay text read “30 to 6000 ug/plate” for “30 to 600 ug/plate”
How it was run: (§2)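 Ames microbial mutagenesis assay in bacterial strains, run with and without S-9 metabolic activation. A positive response was defined as a 2-fold or greater increase in revertants over the control.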

[27] = Mutagenic activity in Salmonella Typhimurium assessed as 2 fold increase of revertants at 30 to 600 ug/plate by AMES test relative to control in presence of S9 fraction; format: toxicity; details: salmonella enterica subsp. enterica serovar typhimurium, in the assay text read “30 to 6000 ug/plate” for “30 to 600 ug/plate”; how it was run: as §2
Homo sapiens [28] = species: Homo sapiens; assay: Selectivity ratio of human beta3 adrenergic receptor to human beta2 adrenergic receptor
Canis familiaris = assay: as §1; format: ADME, organism-based, Canis lupus familiaris; details: in vivo
Homo sapiens [29] = species: Homo sapiens; assay: Selectivity ratio of human beta3 adrenergic receptor to human beta1 adrenergic receptor

Structure (SMILES): O=S(=O)(Nc1ccc(CC2CC[C@H]([C@@H](O)c3ccccc3)N2)cc1)c1ccc(-c2nc(-c3ccc(C(F)(F)F)cc3)cs2)cc1 (mixture of isomers)
EC50 ([1]; read-out: EC50): 1310 nM
Activity [2]: 104%
IC50 [3]: 1520 nM
IC50 [4]: 2790 nM

Structure (SMILES): O=S(=O)(Nc1ccc(C[C@H]2CC[C@H]([C@H](O)c3ccccc3)N2)cc1)c1ccc(-c2nc(-c3ccc(C(F)(F)F)cc3)cs2)cc1
EC50 ([1]; read-out: EC50): 83 nM
Activity [2]: 76%
IC50 [3]: 242 nM
INH (Cytochrome P450 2D6): > 50 µM
IC50 [4]: 297 nM
INH (Cytochrome P450 3A4): > 50 µM

Structure (SMILES): CC(Cc1ccc(NS(=O)(=O)c2ccc(-c3nc(-c4ccc(C(F)(F)F)cc4)cs3)cc2)cc1)NC(C)[C@H](O)c1ccccc1 (mixture of isomers)
EC50 [1]: Not Active

Structure (SMILES): Nc1ccc(C[C@@H]2CC[C@H]([C@H](O)c3ccccc3)N2)cc1
Activity [26]: Non-toxic
Activity [27]: Non-toxic

Structure (SMILES): O=S(=O)(Nc1ccc(CC2CC[C@@H]([C@H](O)c3ccccc3)N2)cc1)c1ccc(-c2nc(-c3ccc(C(F)(F)F)cc3)cs2)cc1 (mixture of isomers)
EC50 ([1]; read-out: EC50): 81 nM
Activity [2]: 104%
IC50 [3]: 2150 nM
IC50 [4]: 3530 nM

Continued, in another order:

EC50 ([1]; read-out: EC50): 2030 nM
Activity [2]: 89%
IC50 [3]: 1780 nM
IC50 [4]: 3530 nM
Structure (SMILES): O=S(=O)(Nc1ccc(CC2CC[C@@H]([C@@H](O)c3ccccc3)N2)cc1)c1ccc(-c2nc(-c3ccc(C(F)(F)F)cc3)cs2)cc1 (mixture of isomers)

EC50 ([1]; read-out: EC50): 0.98 nM
bioavailability [5]: 14%
Vd [6]: 5.8 L/kg
bioavailability [7]: 12%
remaining at 0.75 h [8]: 77%
half-life [9]: 9.9 h
remaining at 0.75 h [10]: 13%
half-life [11]: 8.3 h
solubility [12]: > 1800 µg/mL
remaining at 0.75 h [13]: 23%
Activity [2]: 99%
half-life [14]: 7.7 h
bioavailability [16]: 18%
clearance [17]: 23 mL/min/kg
IC50 [18]: > 20000 nM
IC50 [3]: > 20000 nM
INH (Cytochrome P450 2D6): 2.2 µM
remaining at 0.75 h [19]: 40%
Vd [20]: 14 L/kg
INH (Cytochrome P450 2C9): > 100 µM
Vd [21]: 26.4 L/kg
clearance [23]: 43.4 mL/min/kg
INH (Cytochrome P450 2C8): > 100 µM
IC50 [24]: > 20000 nM
solubility [25]: 1300 µg/mL (≈ 3.08 mM)
IC50 [4]: > 20000 nM
INH (Cytochrome P450 3A4): > 100 µM
Structure (SMILES): Nc1nc(CC(=O)Nc2ccc(C[C@@H]3CC[C@H]([C@H](O)c4ccccc4)N3)cc2)cs1
inhibition at 30 µM (Nav1.5): 26%
Activity [15]: Non-toxic
IC50 [22]: 11200 nM

EC50 ([1]; read-out: EC50): 11 nM
Activity [2]: 95%
IC50 [3]: 1040 nM
IC50 [4]: 780 nM
Structure (SMILES): O=S(=O)(Nc1ccc(CCNC[C@H](O)c2ccccc2)cc1)c1ccc(-c2nc(-c3ccc(C(F)(F)F)cc3)cs2)cc1

EC50 ([1]; read-out: EC50): 4.1 nM
Activity [2]: 95%
IC50 [3]: 2190 nM
INH (Cytochrome P450 2D6): > 50 µM
IC50 [4]: 2510 nM
INH (Cytochrome P450 3A4): > 50 µM
Structure (SMILES): O=S(=O)(Nc1ccc(C[C@@H]2CC[C@H]([C@H](O)c3ccccc3)N2)cc1)c1ccc(-c2nc(-c3ccc(C(F)(F)F)cc3)cs2)cc1

EC50 ([1]; read-out: EC50): 15 nM
Activity [2]: 101%
IC50 [3]: 2930 nM
IC50 [4]: 2180 nM
Structure (SMILES): O=S(=O)(Nc1ccc(CC2CC[C@H]([C@H](O)c3ccccc3)N2)cc1)c1ccc(-c2nc(-c3ccc(C(F)(F)F)cc3)cs2)cc1 (mixture of isomers)

Selectivity ratio (Homo sapiens [28]): 1000
Vd [6]: 23 L/kg
t1/2 (Canis familiaris): 14 h
half-life [14]: 8.1 h
Selectivity ratio (Homo sapiens [29]): 1000
Vd [20]: 12 L/kg
Vd [21]: 6.2 L/kg
Structure (SMILES): O=S(=O)(Nc1ccc(CCNC[C@H](O)c2cccnc2)cc1)c1ccc(-c2nc(-c3ccc(C(F)(F)F)cc3)cs2)cc1
